Rows were chosen to be rich in hits. Some 3.8% of all compounds tested hit in one or more screens of this group.
Kir21 inh = Kir2.1 (mouse) channel inhibition; P35561; HEK293-Kir2.1, FluxOR thallium flux fluorescence; active compounds read low; B-score at 10 µM; 310,000 tested, 0.85% active; AID 1672;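 active means fluorescence ratio B-score at or below minus 3 SD of library scores, with starting-brightness B-score within 2 SD, cut at about -4.2 in these data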;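 further: channel flux triggered by added potassium and thallium sulfate stimulus; B-score of peak minus minimum fluorescence over baseline after thallium stimulus; more negative B-score means stronger Kir2.1 block with less thallium influx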
Target sequence (P35561 whole entry, looked up): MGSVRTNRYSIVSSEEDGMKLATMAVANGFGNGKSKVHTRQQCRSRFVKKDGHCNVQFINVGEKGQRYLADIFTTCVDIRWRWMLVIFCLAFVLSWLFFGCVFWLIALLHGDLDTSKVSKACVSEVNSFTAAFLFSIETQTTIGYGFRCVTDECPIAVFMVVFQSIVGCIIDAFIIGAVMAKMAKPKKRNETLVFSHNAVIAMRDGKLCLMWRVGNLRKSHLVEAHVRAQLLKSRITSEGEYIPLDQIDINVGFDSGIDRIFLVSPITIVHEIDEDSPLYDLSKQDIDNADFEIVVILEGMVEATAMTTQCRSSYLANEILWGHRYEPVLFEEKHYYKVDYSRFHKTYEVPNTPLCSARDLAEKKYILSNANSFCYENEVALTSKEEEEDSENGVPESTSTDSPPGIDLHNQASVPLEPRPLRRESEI
KCNK9 inh = inhibitors of human KCNK9 two-pore domain potassium channel; B-score at 10 µM; 310,000 tested, 1.2% active; AID 488922; HEK293 KCNK9, FluxOR thallium flux fluorescence; active compounds read low; Q9NPC2;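 active means ratio B-score over 3 SD below the library mean, with starting fluorescence within 5 SD of its mean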;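 further: negative B-score means less thallium flux so channel inhibition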
Target sequence (Q9NPC2 whole entry, looked up, the tested form may be a part): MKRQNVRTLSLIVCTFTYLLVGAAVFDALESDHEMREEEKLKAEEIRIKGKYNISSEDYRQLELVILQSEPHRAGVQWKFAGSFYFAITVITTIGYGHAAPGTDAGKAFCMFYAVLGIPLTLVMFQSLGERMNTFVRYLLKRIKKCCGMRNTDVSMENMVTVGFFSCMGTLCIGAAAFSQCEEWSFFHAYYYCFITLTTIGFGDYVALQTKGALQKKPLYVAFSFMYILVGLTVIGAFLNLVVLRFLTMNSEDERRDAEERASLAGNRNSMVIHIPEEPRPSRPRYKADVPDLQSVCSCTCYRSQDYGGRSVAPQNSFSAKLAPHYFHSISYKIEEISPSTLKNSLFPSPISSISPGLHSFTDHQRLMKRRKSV
KCNQ1 inh = blocks the human KCNQ1 potassium channel; 310,000 tested, 1.3% active; B-score at 10 µM; P51787; CHO-K1 KCNQ1, FluxOR thallium flux fluorescence; active compounds read high;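 active means compounds whose thallium flux B-score, printed positive for inhibition, exceeds three library SD while starting fluorescence stays within three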;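 further: channel opened by potassium depolarization with thallium stimulus after 20 min compound exposure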
KCNK3 inh = human KCNK3 channel inhibition, primary screen. O14649. B-score at 10 µM. CHO-KCNK3 thallium flux, FluxOR fluorescence; active compounds read low. 340,000 tested, 0.84% active;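 active means B-score under library mean minus 4 SD, starting fluorescence ratio at most library mean plus 5 SD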;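 further: more negative B-score means stronger inhibition of thallium flux through KCNK3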
hERG protect = compounds protecting human hERG from proarrhythmic drug block; Q12809; CHO-hERG, FluxOR thallium flux, dofetilide IC70 present; activation (rescue from dofetilide block), less the hit threshold, % at 10 µM; 310,000 tested, 0.51% active; AID 1511;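 active means activation above the mean of controls blocked by dofetilide plus 5 SD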;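 further: thallium influx through hERG after potassium depolarization seen as dye fluorescence rise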
KCNQ1 act = potentiates or activates the human KCNQ1 potassium channel; P51787; CHO-K1 KCNQ1, thallium flux FluxOR fluorescence; active compounds read high; B-score at 10 µM; 310,000 tested, 0.35% active; AID 2648;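 active means fluorescence ratio B-score, a plate-corrected score, at least three library SD, with initial intensity B-score within 5 SD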
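Assay system: stable KCNQ1 CHO-K1 line; medium: assay buffer, equal DMSO in all wells; timing: 90 min dye loading and 20 min compound exposure, both at room temperature; technique: kinetic FluxOR thallium fluorescence, 10-s 1-Hz baseline, 110-s post-stimulus read; read-out basis: B score of baseline-normalized fluorescence ratio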
KCNQ1 block val = confirmation of human KCNQ1 potassium channel inhibitors | 1,600 tested, 93% active | shares compounds with KCNQ1 inh | KCNQ1 cell line, FluxOR thallium flux fluorescence | inhibition, % at 10 µM;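 active means primary screen active, with duplicate mean exceeding buffer control mean plus 3 SD of buffer wells, cut at about 28% in these data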
CHO KCNQ1 ctr = activity in parental CHO cells lacking KCNQ1; fluorescence ratio (Tl flux) at 10 µM; AID 588366; parental CHO-K1, FluxOR thallium flux fluorescence ratio; active compounds read low; zero means no signal rise above baseline; shares compounds with KCNQ1 inh; 1,600 tested, 21% active;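 active means mean of duplicate thallium-flux fluorescence ratios in parental host cells more than 5 SD below the buffer control mean, cut at about 0.38 in these data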;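 further: ratio is peak minus minimum fluorescence divided by baseline fluorescence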
KCNQ1 APC inh = human KCNQ1 inhibition validated by electrophysiology | 490 tested, 20% active | shares compounds with KCNQ1 inh | calls only at 10 µM | KCNQ1-CHO cells, automated patch clamp current;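 active means KCNQ1 current drop exceeding 3 SD of negative control wells, seen in both duplicate runs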;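 further: steady state current during a 2 s step from -80 to +40 mV; negative values mean current inhibition and positive values mean potentiation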
KCNQ2 inh = KCNQ1 inhibitor that also blocks rat KCNQ2 channel | 1,600 tested, 71% active | shares compounds with KCNQ1 inh | inhibition, % at 10 µM | KCNQ2 cells, FluxOR thallium flux fluorescence;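 active means mean percent inhibition of the KCNQ2 thallium signal more than 5 SD above the buffer-only control wells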;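 further: KCNQ2 expressed in CHO cells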
KCNQ1 KCNE1 spec = KCNQ1 inhibitor that also blocks human KCNQ1/KCNE1 channel; shares compounds with KCNQ1 inh; KCNQ1/KCNE1 cells, FluxOR thallium flux fluorescence; inhibition, % at 10 µM; 1,600 tested, 77% active; AID 652147;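 active means mean percent inhibition of duplicate wells above the buffer-only control mean plus 3 SD of those controls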
Of the large screens only hits and unclear results are named; the others gave an inactive call (follow-up assays come after a bar, where shown).

CCNc1nc(NC(C)(C)C)nc(Oc2ccc(=O)n(-c3ccccc3)n2)n1	none
COc1cc([C@H]2OC[C@H]3[C@@H]2CO[C@@H]3c2ccc(O[C@H]3O[C@H](CO)[C@@H](O)[C@H](O)[C@H]3O)c(OC)c2)ccc1O[C@@H]1O[C@H](CO)[C@@H](O)[C@H](O)[C@H]1O	none (no result: Kir21 inh, KCNK9 inh, KCNQ1 inh, hERG protect, KCNQ1 act)
COC(=O)C(C)Sc1nnc2n(-c3cccc(C)c3)c(=O)c3c4c(sc3n12)CCCC4 (stereo not given)	KCNQ1 inh 6 | KCNQ1 block val 42.0 | CHO KCNQ1 ctr inactive | KCNQ2 inh 87.0% | KCNQ1 KCNE1 spec 52.0%
CCOC(=O)c1c(-c2ccccc2)csc1NC(=O)C1CCCO1 (stereo not given)	none
CC1CCC(=C(C#N)C(=O)Nc2cccc(Cl)c2)CC1 (stereo not given)	KCNQ1 inh 15 | KCNQ1 block val 96 | CHO KCNQ1 ctr inactive | KCNQ1 APC inh active | KCNQ2 inh 94% | KCNQ1 KCNE1 spec 82%
COc1ccc(S(=O)(=O)NC2CC(=O)N(c3ccc4c(c3)OCCO4)C2)cc1 (stereo not given)	none
COc1ccc(NCc2cccnc2)cc1	none
Cc1[nH]n(-c2ncc(-c3ccccc3)s2)c(=O)c1C(c1ccc(Cl)cc1)C(C#N)C#N (stereo not given)	KCNQ1 inh 7 | KCNQ1 block val 45 | CHO KCNQ1 ctr inactive | KCNQ2 inh inactive | KCNQ1 KCNE1 spec 69%
CC(=O)Nc1cccc(-c2csc(Nc3cc(C)ccn3)n2)c1	KCNQ1 inh 6 | KCNQ1 block val 70 | CHO KCNQ1 ctr inactive | KCNQ2 inh 90% | KCNQ1 KCNE1 spec 38%
CS(=O)(=O)c1ncc(Cl)c(C(=O)Nc2ccc(N3CCOCC3)cc2)n1	KCNQ1 inh 7 | KCNQ1 block val 73 | CHO KCNQ1 ctr inactive | KCNQ2 inh 92% | KCNQ1 KCNE1 spec 108%
Cc1csc(NC(=O)c2sc3nc(-c4cccs4)ccc3c2N)n1	KCNQ1 inh 16 (no result: KCNK3 inh) | KCNQ1 block val 123.5 | CHO KCNQ1 ctr 0.244 | KCNQ2 inh inactive | KCNQ1 KCNE1 spec inactive
N#Cc1c(SCC(=O)O)nc(N2CCCCC2)c2c1CCCC2	none
CCN(CC)CC(=O)Nc1sc(C)cc1C(=O)c1ccc(C)cc1	KCNQ1 inh 7 | KCNQ1 block val 117.5 | CHO KCNQ1 ctr inactive | KCNQ1 APC inh inactive | KCNQ2 inh 90.7% | KCNQ1 KCNE1 spec 153.5%
CC1CCCN(S(=O)(=O)c2ccc(S(=O)(=O)N3CCCC3)cc2)C1 (stereo not given)	none
COc1ccc([C@H]2CC(=O)C=C(c3cccc(CO)c3)C2)cc1	none (no result: Kir21 inh, KCNK9 inh, KCNQ1 inh, hERG protect, KCNQ1 act)
c1ccc2c(N3CCCCC3)nc(N3CCCC3)nc2c1	KCNQ1 inh 9 | KCNQ1 block val 36 | CHO KCNQ1 ctr inactive | KCNQ2 inh inactive | KCNQ1 KCNE1 spec inactive
Cn1nccc1C(=O)NC1CC(C)(C)Cc2c1cnn2-c1ccc(F)cc1 (stereo not given)	KCNQ1 inh 6 | KCNQ1 block val inactive | CHO KCNQ1 ctr inactive | KCNQ2 inh inactive | KCNQ1 KCNE1 spec inactive
COc1ccc(OC)c(NC(=O)CCCCCn2nnc3ccccc3c2=O)c1	none
CC1CCCCN1CC(O)COCCC12CC3CC(CC(C3)C1)C2 (stereo not given)	KCNQ1 inh 8 | KCNQ1 block val 90 | CHO KCNQ1 ctr inactive | KCNQ1 APC inh active | KCNQ2 inh 71% | KCNQ1 KCNE1 spec 64%
O=C(Nc1cccnc1)Nc1ccc(F)c(Cl)c1	KCNQ1 inh 6 | KCNQ1 block val inactive | CHO KCNQ1 ctr inactive | KCNQ2 inh inactive | KCNQ1 KCNE1 spec inactive
O=C(CSc1nnc(COc2ccc(Cl)cc2)o1)N1CCOCC1	none
CCOc1ccc2nc(NC3=NC(C)(C)C=C(C)N3)nc(C)c2c1	KCNQ1 inh 10 | KCNQ1 block val 87.5 | CHO KCNQ1 ctr inactive | KCNQ2 inh inactive | KCNQ1 KCNE1 spec 91.5%
[O-][n+]1c2ccccc2[n+]([O-])c2cc(O)ccc21	none
COc1ccc(/C=N\NC(=O)c2ccc(=O)[nH]n2)cc1O	none
CC1(C)Cc2c(C#N)c(SCCOc3ccccc3)nc(N3CCOCC3)c2CO1	KCNQ1 inh 7, KCNK3 inh -9.39 | KCNQ1 block val 83.5 | CHO KCNQ1 ctr inactive | KCNQ2 inh 65.3% | KCNQ1 KCNE1 spec 164.5%
COc1ccc(OC)c(S(=O)(=O)Nc2cccc3ccc(O)cc23)c1	none
CCNC(=O)CSc1nnc(-c2cccc(S(=O)(=O)N(CC)CC)c2)n1CCc1ccccc1	none
CCCc1cc(C(=O)Nc2ccc(C(=O)c3ccc(F)cc3)cc2)n(C)n1	KCNQ1 inh 6, KCNK3 inh -12 | KCNQ1 block val active | CHO KCNQ1 ctr inactive | KCNQ2 inh 137% | KCNQ1 KCNE1 spec active
CCCN(C(=O)CCc1ccc(OC)cc1)c1c(N)n(Cc2ccccc2)c(=O)[nH]c1=O	none (no result: Kir21 inh, KCNK9 inh, KCNQ1 inh, hERG protect, KCNQ1 act)
O=C(NCCn1cc(SCc2ccccc2)c2ccccc21)c1c(F)cccc1F	none
CCOC(=O)C1CCN(S(=O)(=O)c2ccc3[nH]c4c(c3c2)CCCC4)CC1	KCNQ1 inh 6 | KCNQ1 block val 102 | CHO KCNQ1 ctr inactive | KCNQ1 APC inh active | KCNQ2 inh 67% | KCNQ1 KCNE1 spec 102%
O=C(CN(C(=O)c1csnn1)c1ccc(Cl)cc1)NCCc1ccccc1	none
CCCCSc1nc(C)c(CC(=O)O)c(=O)[nH]1	KCNQ1 inh 10 | KCNQ1 block val 62 | CHO KCNQ1 ctr inactive | KCNQ2 inh inactive | KCNQ1 KCNE1 spec 47%
O=S(=O)(c1ccccc1)N1c2cc(Cl)ccc2Oc2nc3ccccc3nc21	KCNQ1 inh 8 | KCNQ1 block val 109 | CHO KCNQ1 ctr 0.36 | KCNQ2 inh 100% | KCNQ1 KCNE1 spec 146%
Cc1ccc2nc(NCCO)nc(-c3ccccc3)c2c1	none
CN(C)c1ccc(/C=N/N2CCN(Cc3ccccc3Cl)CC2)cc1	none
O=C(O)c1ccccc1NC(=O)C(c1ccccc1)c1ccccc1	none
